Laboratory results: ChEMBL document CHEMBL1921672, “Design, synthesis, and qualitative structure-activity evaluations of novel β-secretase inhibitors as potential Alzheimer's drug leads” (J Med Chem, 2011)

Tests used:
[1] = target: T1, Beta-secretase 1 (Homo sapiens, UniProt P56817); assay: Inhibition of BACE1 expressing APP Swedish mutant using rhodamine-labeled EVNLDAEFK-quencher as substrate after 60 mins by FRET analysis
[2] = target: T1, Beta-secretase 1; assay: Inhibition of BACE1 expressing APP Swedish mutant using rhodamine-labeled EVNLDAEFK-quencher as substrate after 60 mins by Michaelis-Menten equation
Outline: (§1)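 Same FRET set-up (750 nM peptide substrate, KM 20 μM, 1 U/mL enzyme, pH 4.5 acetate, 60 min, 25 °C). Apparent KI derived from steady-state rates with and without inhibitor (vI, v0), then converted to absolute KI by correcting for substrate concentration and KM.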

[3] = target: T2, Beta-secretase 2 (Homo sapiens, UniProt Q9Y5Z0); assay: Inhibition of BACE2 expressing APP Swedish mutant using rhodamine-labeled EVNLDAEFK-quencher as substrate after 60 mins by Michaelis-Menten equation; outline: as §1
[4] = Selectivity ratio of IC50 for BACE2 to IC50 for BACE1
[5] = target: T2, Beta-secretase 2; assay: Inhibition of BACE2 expressing APP Swedish mutant using rhodamine-labeled EVNLDAEFK-quencher as substrate after 60 mins by FRET analysis
[6] = target: T1, Beta-secretase 1; assay: Inhibition of BACE1 in human H4 cells expressing APP Swedish K595N and M596L double mutant assessed as inhibition of amyloid beta (1 to 40) production after 24 hrs by whole cell assay; assay type: cell-based; conditions: pooled result: one value given for 2 cell lines, strains, targets or settings
Outline: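 H4 neuroglioma cells carrying human APP K595N/M596L, seeded at 2 × 10⁵ cells/well and grown 24 h, then given increasing compound concentrations overnight (1% DMSO negative control). Medium Aβ40 or Aβ42 measured by sandwich immunoassay: biotinylated 4G8 plus C-terminal-specific rabbit antibodies, electrochemiluminescence read-out. Viability checked by MTT (0.5 mg/mL, 3 h, 570 nm). EC50 as mean of ≥3 experiments ± SD.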

[7] = Aqueous solubility of the compound; assay type: physicochemical; conditions: water
Outline: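 Solubility estimated by HPLC. Salt sonicated 48 h in water, filtered through 0.45 μm, injected after a five-point calibration (1.44–18.0 mg/mL standards in acetonitrile/methanol 50:50 v/v; least-squares linear fit; triplicate injections). Reversed-phase C18 column, UV detection at 280 nm. Solubility taken where recovery began to fall with rising concentration.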

T1 sequence (P56817 whole entry): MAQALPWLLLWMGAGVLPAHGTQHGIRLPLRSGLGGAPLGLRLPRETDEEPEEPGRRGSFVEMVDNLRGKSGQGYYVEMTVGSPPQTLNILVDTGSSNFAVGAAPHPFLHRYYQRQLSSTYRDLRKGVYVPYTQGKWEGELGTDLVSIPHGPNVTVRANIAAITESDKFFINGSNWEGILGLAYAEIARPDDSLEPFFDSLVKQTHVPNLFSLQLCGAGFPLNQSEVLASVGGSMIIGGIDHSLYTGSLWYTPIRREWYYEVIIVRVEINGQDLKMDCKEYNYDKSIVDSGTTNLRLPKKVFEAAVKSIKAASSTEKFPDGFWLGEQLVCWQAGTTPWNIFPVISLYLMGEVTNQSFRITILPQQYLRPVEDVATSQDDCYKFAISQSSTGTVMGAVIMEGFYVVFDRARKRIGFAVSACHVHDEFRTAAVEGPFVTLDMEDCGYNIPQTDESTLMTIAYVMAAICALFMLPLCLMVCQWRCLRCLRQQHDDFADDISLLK
T2 sequence (Q9Y5Z0 63-518 limits assumed, stated change not applied): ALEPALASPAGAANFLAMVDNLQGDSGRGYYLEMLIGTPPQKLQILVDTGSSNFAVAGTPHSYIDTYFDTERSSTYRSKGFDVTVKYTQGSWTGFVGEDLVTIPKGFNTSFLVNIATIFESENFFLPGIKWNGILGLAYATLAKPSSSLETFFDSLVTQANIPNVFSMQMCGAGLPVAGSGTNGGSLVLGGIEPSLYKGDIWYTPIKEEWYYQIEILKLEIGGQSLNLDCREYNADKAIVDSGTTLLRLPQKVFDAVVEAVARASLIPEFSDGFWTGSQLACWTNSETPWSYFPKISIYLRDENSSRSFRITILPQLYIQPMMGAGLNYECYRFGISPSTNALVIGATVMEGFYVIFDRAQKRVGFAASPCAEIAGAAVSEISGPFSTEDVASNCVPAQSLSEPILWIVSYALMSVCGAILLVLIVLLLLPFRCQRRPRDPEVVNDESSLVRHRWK

| IC50 [1] [µM] | Ki [2] [µM] | Ki [3] [µM] | Ratio IC50 [4] | IC50 [5] [µM] | EC50 [6] [µM] | solubility [7] [µg/mL] | Structure (SMILES) |
| --- | --- | --- | --- | --- | --- | --- | --- |
| 2.24 | 2.16 | 2.81 | 1.3 | 2.9 | 2.41 | – | COc1ccc2nc(-c3ccc(-c4nc5ccccn5c4NC(C)(C)C)cc3)[nH]c2c1 |
| 0.961 | 0.926 | 3.78 | – | 3.89 | 1.55 | – | c1cc(-c2cn3ccccc3n2)cc(-c2nc3ccccc3[nH]2)c1 |
| 0.178 | 0.253 | 4 | 23 | 4.12 | 0.31 | – | COc1ccc2nc(-c3cccc(-c4nc5ccccn5c4NC(C)(C)C)c3)[nH]c2c1 |
| – | – | – | – | – | – | 10000 | Cl.Fc1ccc2nc(-c3cccc(-c4cn5ccc(F)cc5n4)c3)[nH]c2c1 |
| 0.077 | 0.062 | 2.28 | – | 2.35 | 0.179 | – | COc1cccc(-c2c[nH]c(-c3cc(C(=O)N[C@@H](C)c4ccccc4)cc(N(C)S(C)(=O)=O)c3)n2)c1 |
| 0.545 | 0.525 | 2.35 | 5 | 2.42 | – | – | COc1ccc2[nH]c(-c3cc(C(=O)N[C@@H](C)c4ccccc4)cc(N(C)S(C)(=O)=O)c3)nc2c1 |
| 2.48 | 2.39 | 3.62 | – | 3.72 | – | – | CC(C)(C)Nc1c(-c2ccc(-c3nc4ccc(F)cc4[nH]3)cc2)nc2ccccn12 |
| 0.312 | 0.301 | 4.11 | – | 4.23 | 0.93 | – | CC(C)(C)Nc1c(-c2cccc(-c3nc4ccc(F)cc4[nH]3)c2)nc2ccccn12 |
| 0.187 | 0.18 | 1.82 | – | 1.87 | – | – | C[C@H](NC(=O)c1cc(-c2ncc(-c3cccc(F)c3)[nH]2)cc(N(C)S(C)(=O)=O)c1)c1ccccc1 |
| – | – | – | 204 | – | – | – | Fc1ccc2nc(-c3cccc(-c4cn5ccc(F)cc5n4)c3)[nH]c2c1 [listing 1 of 2 here] |
| – | – | – | 30 | – | – | – | COc1cccc(-c2cnc(-c3cc(C(=O)N[C@@H](C)c4ccccc4)cc(N(C)S(C)(=O)=O)c3)[nH]2)c1 |
| 0.786 | 0.758 | 2.07 | 5 | 2.13 | 0.23 | – | C[C@H](NC(=O)c1cc(-c2nc3cc(F)ccc3[nH]2)cc(N(C)S(C)(=O)=O)c1)c1ccccc1 |
| 0.315 | 0.304 | 1.73 | – | 1.79 | 0.45 | – | C[C@H](NC(=O)c1cc(-c2nc(-c3ccccc3)c[nH]2)cc(N(C)S(C)(=O)=O)c1)c1ccccc1 |
| 0.035 | 0.034 | 3.08 | – | 3.17 | 0.12 | – | Fc1ccc2nc(-c3cccc(-c4cn5ccccc5n4)c3)[nH]c2c1 |
| 0.026 | 0.025 | 3.22 | – | 3.32 | 0.03 | – | COc1ccc2nc(-c3cccc(-c4cn5ccccc5n4)c3)[nH]c2c1 |
| 0.018 | 0.017 | 3.57 | – | 3.67 | 0.037 | – | Fc1ccc2nc(-c3cccc(-c4cn5ccc(F)cc5n4)c3)[nH]c2c1 [listing 2 of 2 here] |
| 0.514 | 0.495 | 3.67 | – | 3.78 | – | – | CC(C)(C)Nc1c(-c2cccc(-c3nc4ccccc4[nH]3)c2)nc2ccccn12 |
| 1.08 | 1.04 | 2.07 | – | 2.13 | – | – | C[C@H](NC(=O)c1cc(-c2nc3ccccc3[nH]2)cc(N(C)S(C)(=O)=O)c1)c1ccccc1 |
| 5.51 | 5.31 | 5.51 | – | 5.68 | – | – | CC(C)(C)Nc1c(-c2ccc(-c3nc4ccccc4[nH]3)cc2)nc2ccccn12 |
